Measurements as given in ChEMBL document CHEMBL4265995, “Chaetolines A and B, Pyrano[3,2- f]isoquinoline Alkaloids from Cultivation of Chaetomium sp. in the Presence of Autoclaved Pseudomonas aeruginosa” (2018).

Columns and labels:
Format in all cases: functional
Staphylococcus aureus [1] = experiment: Antibacterial activity against Staphylococcus aureus ATCC 700699 after 24 hrs by CLSI method; details: ATCC 700699, 24 h
Outline: (§1)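 Broth microdilution in 96-well plates, using a medium of 1.75% w/v acid digest of casein and 0.15% w/v starch. Compounds came from a 10 mg/mL DMSO stock. Serial 2-fold dilutions started at 64 μg/mL, with DMSO diluted along with the compounds (0.64% final at the top concentration). Plates were incubated 24 h at 37 °C and read by visual inspection. Moxifloxacin and rifampicin were the positive controls.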

Klebsiella pneumoniae = experiment: Antibacterial activity against Klebsiella pneumoniae ATCC 13883 after 24 hrs by CLSI method; details: ATCC 13883, 24 h; outline: as §1
Staphylococcus aureus [2] = experiment: Antibacterial activity against Staphylococcus aureus ATCC 29213 after 24 hrs by CLSI method; details: ATCC 29213, 24 h; outline: as §1
Pseudomonas aeruginosa = experiment: Antibacterial activity against Pseudomonas aeruginosa ATCC 27853 after 24 hrs by CLSI method; details: ATCC 27853, 24 h; outline: as §1
Escherichia coli = experiment: Antibacterial activity against Escherichia coli ATCC 25922 after 24 hrs by CLSI method; details: ATCC 25922, 24 h; outline: as §1
Acinetobacter baumannii [3] = experiment: Antibacterial activity against Acinetobacter baumannii BAA747 after 24 hrs by CLSI method; details: BAA747, 24 h; outline: as §1
L5178Y = experiment: Cytotoxicity against mouse L5178Y cells by MTT assay
Outline: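 MTT viability assay on L5178Y mouse lymphoma cells, compared with untreated controls. Negative controls were media containing 0.1% ethylene glycol monomethyl ether/DMSO. Three independent experiments, each in triplicate.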

Acinetobacter baumannii [4] = experiment: Antibacterial activity against Acinetobacter baumannii BAA1605 after 24 hrs by CLSI method; details: BAA1605, 24 h; outline: as §1

SMILES	MIC (Staphylococcus aureus [1]) [µM]	MIC (Klebsiella pneumoniae) [µM]	MIC (Staphylococcus aureus [2]) [µM]	MIC (Pseudomonas aeruginosa) [µM]	MIC (Escherichia coli) [µM]	MIC (Acinetobacter baumannii [3]) [µM]	MIC (L5178Y) [µM]	MIC (Acinetobacter baumannii [4]) [µM]
CCC(C)[C@@H](C(=O)O)n1c(C)cc2c3c(c(C)c(O)c2c1=O)OC[C@H](C(C)(C)O)C3 (stereo partly specified)	> 100	> 100	> 100	> 100	> 100	> 100	> 20	> 100
Cc1c2c(c3cc(C)n([C@@H](CC(C)C)C(=O)O)c(=O)c3c1O)C[C@@H](C(C)(C)O)CO2	> 100	> 100	> 100	> 100	> 100	> 100	> 20	> 100
